Source: ChEMBL document CHEMBL1154945, “Decahydroisoquinoline derivatives as novel non-peptidic, potent and subtype-selective somatostatin sst(3) receptor antagonists” (Bioorg Med Chem Lett, 2010)
Each block holds one molecule with its values, some of them ahead of it.

How the values were obtained:
[1] = molecular target: T1, Somatostatin receptor type 3 (Homo sapiens, UniProt P32745); assay: Binding affinity to human SST3 receptor
[2] = molecular target: Somatostatin receptor type 1 (Homo sapiens, UniProt P30872); assay: Binding affinity to human SST1 receptor
Chain of Somatostatin receptor type 1 (Homo sapiens, UniProt P30872) (P30872 whole entry): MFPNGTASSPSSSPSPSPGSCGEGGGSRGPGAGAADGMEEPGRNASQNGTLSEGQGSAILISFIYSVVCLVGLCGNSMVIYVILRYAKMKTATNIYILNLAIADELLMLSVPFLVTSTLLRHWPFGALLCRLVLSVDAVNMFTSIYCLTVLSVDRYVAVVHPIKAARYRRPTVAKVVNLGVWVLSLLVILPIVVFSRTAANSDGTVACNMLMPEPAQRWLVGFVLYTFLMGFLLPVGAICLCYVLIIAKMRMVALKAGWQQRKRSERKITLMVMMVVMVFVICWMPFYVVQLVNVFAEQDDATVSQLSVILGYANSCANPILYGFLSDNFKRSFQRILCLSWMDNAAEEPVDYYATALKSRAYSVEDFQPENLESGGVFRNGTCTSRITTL

Homo sapiens [3] = organism: Homo sapiens; assay: Selectivity for human SST3 over human SST1
[4] = molecular target: Somatostatin receptor type 2 (Homo sapiens, UniProt P30874); assay: Binding affinity to human SST2 receptor
Chain of Somatostatin receptor type 2 (Homo sapiens, UniProt P30874) (P30874 whole entry): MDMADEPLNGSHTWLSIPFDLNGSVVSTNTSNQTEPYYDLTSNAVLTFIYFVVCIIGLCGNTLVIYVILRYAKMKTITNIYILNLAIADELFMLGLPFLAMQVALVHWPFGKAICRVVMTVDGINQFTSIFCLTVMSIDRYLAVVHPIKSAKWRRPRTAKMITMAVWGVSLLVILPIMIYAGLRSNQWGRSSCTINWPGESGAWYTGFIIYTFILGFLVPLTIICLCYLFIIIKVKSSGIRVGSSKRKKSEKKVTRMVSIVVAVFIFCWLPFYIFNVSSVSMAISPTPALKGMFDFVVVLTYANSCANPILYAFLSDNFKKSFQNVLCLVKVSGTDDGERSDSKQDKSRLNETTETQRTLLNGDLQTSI

Homo sapiens [5] = organism: Homo sapiens; assay: Selectivity for human SST3 over human SST5
[6] = molecular target: Somatostatin receptor type 1 (Rattus norvegicus, UniProt P28646); assay: Displacement of [125I]SRIF-14 from rat cortex membrane SST1 receptor
Chain of Somatostatin receptor type 1 (Rattus norvegicus, UniProt P28646) (P28646 whole entry): as the sequence (P30872 whole entry) above, with S8P, S11T, P16S, S20G, G25V, G26C, A32S, A45S, T385A, T389S counted along it

[7] = molecular target: Somatostatin receptor type 5 (Homo sapiens, UniProt P35346); assay: Binding affinity to human SST5 receptor
Chain of Somatostatin receptor type 5 (P35346 whole entry): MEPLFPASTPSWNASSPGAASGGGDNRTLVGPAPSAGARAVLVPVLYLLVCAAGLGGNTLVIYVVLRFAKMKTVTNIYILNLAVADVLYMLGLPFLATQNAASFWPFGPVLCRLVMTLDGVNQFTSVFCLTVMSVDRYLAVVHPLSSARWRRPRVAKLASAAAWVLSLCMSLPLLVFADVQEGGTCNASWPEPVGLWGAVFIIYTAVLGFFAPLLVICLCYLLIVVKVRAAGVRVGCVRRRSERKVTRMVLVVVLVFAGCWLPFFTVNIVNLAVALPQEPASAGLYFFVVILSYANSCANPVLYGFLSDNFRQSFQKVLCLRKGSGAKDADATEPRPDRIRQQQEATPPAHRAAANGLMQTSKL

[8] = molecular target: Somatostatin receptor type 2 (Rattus norvegicus, UniProt P30680); assay: Displacement of [125I]SRIF-14 from rat cortex membrane SST2 receptor
Chain of Somatostatin receptor type 2 (Rattus norvegicus, UniProt P30680) (P30680 whole entry): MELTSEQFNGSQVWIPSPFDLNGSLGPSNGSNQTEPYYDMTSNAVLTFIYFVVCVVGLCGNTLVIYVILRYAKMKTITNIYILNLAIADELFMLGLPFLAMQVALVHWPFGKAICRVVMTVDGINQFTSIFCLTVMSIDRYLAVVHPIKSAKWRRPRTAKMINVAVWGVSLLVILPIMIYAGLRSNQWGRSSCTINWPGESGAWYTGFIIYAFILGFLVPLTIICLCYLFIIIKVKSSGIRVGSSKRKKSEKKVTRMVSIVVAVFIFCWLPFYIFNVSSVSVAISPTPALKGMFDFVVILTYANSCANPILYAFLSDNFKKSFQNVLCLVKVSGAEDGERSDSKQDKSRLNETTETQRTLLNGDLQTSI

[9] = molecular target: Somatostatin receptor type 4 (Homo sapiens, UniProt P31391); assay: Binding affinity to human SST4 receptor
Chain of Somatostatin receptor type 4 (P31391 whole entry): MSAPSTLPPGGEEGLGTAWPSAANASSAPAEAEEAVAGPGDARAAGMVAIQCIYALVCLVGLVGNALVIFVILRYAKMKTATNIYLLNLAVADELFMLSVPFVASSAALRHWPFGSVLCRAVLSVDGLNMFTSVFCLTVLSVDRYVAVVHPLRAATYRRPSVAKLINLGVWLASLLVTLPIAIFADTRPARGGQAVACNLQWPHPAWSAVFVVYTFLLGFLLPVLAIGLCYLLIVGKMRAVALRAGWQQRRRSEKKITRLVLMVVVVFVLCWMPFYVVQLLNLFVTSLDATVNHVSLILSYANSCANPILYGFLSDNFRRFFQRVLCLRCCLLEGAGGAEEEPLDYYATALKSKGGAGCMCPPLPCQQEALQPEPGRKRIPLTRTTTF

Homo sapiens [10] = organism: Homo sapiens; assay: Selectivity for human SST3 over human SST2
Homo sapiens [11] = organism: Homo sapiens; assay: Selectivity for human SST3 over human SST4
[12] = molecular target: T1, Somatostatin receptor type 3; assay: Antagonist activity at human recombinant SST3 receptor expressed in CHO cells assessed as inhibition of SRIF14-induced cAMP accumulation; format: functional, cell-based
Method in brief: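 cAMP-based functional assay with human recombinant sst3 receptors expressed in CHO cells; test agent's antagonism of SRIF-14 response measured, pKB derived; n = 6.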

T1 sequence (P32745 whole entry): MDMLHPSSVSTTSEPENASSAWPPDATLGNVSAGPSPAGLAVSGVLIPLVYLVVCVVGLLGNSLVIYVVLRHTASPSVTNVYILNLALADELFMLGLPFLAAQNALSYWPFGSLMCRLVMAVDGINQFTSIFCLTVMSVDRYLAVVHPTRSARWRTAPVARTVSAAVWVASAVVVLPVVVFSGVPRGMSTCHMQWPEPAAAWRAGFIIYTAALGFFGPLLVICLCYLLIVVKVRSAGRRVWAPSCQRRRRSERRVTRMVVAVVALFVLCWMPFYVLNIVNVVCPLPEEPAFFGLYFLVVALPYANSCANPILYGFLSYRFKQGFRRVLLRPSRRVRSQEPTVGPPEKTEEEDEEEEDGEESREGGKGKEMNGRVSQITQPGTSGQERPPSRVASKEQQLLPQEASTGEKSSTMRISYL

Compound: O=C(C1CCCN(CCC2c3ccccc3-c3ccccc32)C1)N1CCN(c2ccc([N+](=O)[O-])cc2)CC1 (racemic)
- Kd [1]: 117 nM
- Kd [2]: 120 nM

Compound: CC(Cc1ccc2c(c1)OCO2)CN1C[C@H](C(=O)N2CCN(c3ccc([N+](=O)[O-])cc3)CC2)C[C@@H]2CCCC[C@@H]21 (mixture of isomers)
- Kd [1]: 162 nM
- Kd [2]: 490 nM

Compound: CC(Cc1ccc2c(c1)OCO2)CN1CC2CCCCC2C(C(=O)N2CCN(c3ccc4nccn4n3)CC2)C1 (centres undefined)
- Kd [1]: 240 nM

Compound: CC(Cc1ccc2c(c1)OCO2)CN1CCCC(C(=O)N2CCN(c3ccc([N+](=O)[O-])cc3)CC2)C1 (racemic)
- Kd [1]: 85.1 nM
- Kd [2]: 102 nM

Compound: CC(Cc1ccc2c(c1)OCO2)CN1CC2CCCCC2C(C(=O)N2CCN(c3cc4nccnc4cn3)CC2)C1 (centres undefined)
- Kd [1]: 1580 nM

Compound: CC(Cc1ccc2c(c1)OCO2)CN1CC2CCCCC2C(C(=O)N2CCN(c3cccc4nncn34)CC2)C1 (centres undefined)
- Kd [1]: 2690 nM

Compound: CC(Cc1ccc2c(c1)OCO2)CN1CC2CCCCC2C(C(=O)N2CCN(c3ccc(Cl)cn3)CC2)C1 (centres undefined)
- Kd [1]: 91.2 nM

Compound: CC(Cc1ccc2c(c1)OCO2)CN1CC2CCCCC2C(C(=O)N2CCN(c3ccc(C#N)cn3)CC2)C1 (centres undefined)
- Kd [1]: 79.4 nM

Compound: CC(Cc1ccc2c(c1)OCO2)CN1CC2CCCCC2C(C(=O)N2CCN(c3ccc4nsnc4n3)CC2)C1 (centres undefined)
- Kd [1]: 95.5 nM

Compound: O=C(CCN(CCC1c2ccccc2-c2ccccc21)CC1CC1)N1CCN(c2ccc([N+](=O)[O-])cc2)CC1
- Kd [1]: 302 nM
- Kd [2]: 77.6 nM

Compound: CC(Cc1ccc2c(c1)OCO2)CN1CC2CCCCC2C(C(=O)N2CCN(c3cccc4nccnc34)CC2)C1 (centres undefined)
- Kd [1]: 1350 nM

Compound: CC(Cc1ccc2c(c1)OCO2)CN1CC2CCCCC2C(C(=O)N2CCN(c3cccc(Cl)n3)CC2)C1 (centres undefined)
- Kd [1]: 407 nM

Compound: CC(Cc1ccc2c(c1)OCO2)CN1CC2CCCCC2C(C(=O)N2CCN(c3ccc4nonc4c3)CC2)C1 (centres undefined)
- Kd [1]: 20 nM

Compound: CC(Cc1ccc2c(c1)OCO2)CN1CC2CCCCC2C(C(=O)N2CCN(c3ccccn3)CC2)C1 (centres undefined)
- Kd [1]: 331 nM

Compound: CC(Cc1ccc2c(c1)OCO2)CN1CC2CCCCC2C(C(=O)N2CCN(c3ccc4nonc4n3)CC2)C1 (centres undefined)
- Kd [1]: 19.5 nM

Compound: CC(Cc1ccc2c(c1)OCO2)CN1CC2CCCCC2C(C(=O)N2CCN(c3cccc4nccn34)CC2)C1 (centres undefined)
- Kd [1]: 1260 nM

Compound: CC(Cc1ccc2c(c1)OCO2)CN1CC2CCCCC2C(C(=O)N2CCN(c3ccc4nccnc4n3)CC2)C1 (centres undefined)
- Kd [1]: 107 nM

Compound: CC(Cc1ccc2c(c1)OCO2)CN1CC2CCCCC2C(C(=O)N2CCN(c3cccc(C(F)(F)F)n3)CC2)C1 (centres undefined)
- Kd [1]: 741 nM

Compound: CC(Cc1ccc2c(c1)OCO2)CN1CC2CCCCC2C(C(=O)N2CCN(c3cccc4nonc34)CC2)C1 (centres undefined)
- Kd [1]: 91.2 nM

Compound: CN(CCC(=O)N1CCN(c2ccc([N+](=O)[O-])cc2)CC1)CCC1c2ccccc2-c2ccccc21
- Kd [1]: 1050 nM
- Kd [2]: 7.59 nM

Compound: CC(Cc1ccc2c(c1)OCO2)CN1CC2CCCCC2C(C(=O)N2CCN(c3cccc4nsnc34)CC2)C1 (centres undefined)
- Kd [1]: 191 nM

Now from value to molecule:

- Kd [1]: 2.88 nM
- Kd [2]: 1000 nM
Compound: COC(=O)c1cc(CC(C)CN2CC3CCCCC3C(C(=O)N3CCN(c4ccc([N+](=O)[O-])cc4)CC3)C2)cc(C(=O)OC)c1 (racemic)

- Kd [1]: 34.7 nM
- Kd [2]: 9120 nM
Compound: C[C@@H](Cc1ccc2ncnn2c1)CN1C[C@@H]2CCCC[C@@H]2[C@H](C(=O)N2CCN(c3ccc(F)c(F)c3)CC2)C1

- Kd [1]: 1120 nM
- Kd [2]: 6170 nM
Compound: CC(Cc1ccc2c(c1)OCO2)CN1C[C@H]2CCCC[C@H]2[C@H](C(=O)N2CCN(c3ccc([N+](=O)[O-])cc3)CC2)C1 (mixture of isomers)

- Kd [1]: 1.23 nM
- Kd [2]: 933 nM
- Ratio (Homo sapiens [3]): 760
Compound: COC(=O)c1cc(C[C@H](C)CN2C[C@@H]3CCCC[C@@H]3[C@H](C(=O)N3CCN(c4ccc([N+](=O)[O-])cc4)CC3)C2)cc(C(=O)OC)c1

- Kd [1]: 3.39 nM
- Kd [4]: 5500 nM
- Ratio (Homo sapiens [5]): > 150
- Kd [6]: 457 nM
- Kd [7]: 1100 nM
- Kd [8]: 229 nM
- Kd [2]: 1380 nM
- Kd [9]: 417 nM
- Ratio (Homo sapiens [10]): > 150
- Ratio (Homo sapiens [11]): 120
Compound: Cc1nc2cc(C[C@H](C)CN3C[C@@H]4CCCC[C@@H]4[C@H](C(=O)N4CCN(c5ccc(F)c(F)c5)CC4)C3)ccc2o1

- Kd [1]: 57.5 nM
Compound: CC(Cc1ccc2c(c1)OCO2)CN1CC2CCCCC2C(C(=O)N2CCN(c3ccc(F)cc3)CC2)C1 (centres undefined)

- Kd [1]: 155 nM
- Kd [2]: 537 nM
Compound: CC(Cc1ccc2c(c1)OCO2)CN1C[C@@H](C(=O)N2CCN(c3ccc([N+](=O)[O-])cc3)CC2)C[C@@H]2CCCC[C@H]21 (mixture of isomers)

- Kd [1]: 200 nM
Compound: CC(Cc1ccc2c(c1)OCO2)CN1CC2CCCCC2C(C(=O)N2CCN(c3cccc(F)c3)CC2)C1 (centres undefined)

- Kd [1]: 107 nM
- Kd [2]: 39.8 nM
- Ratio (Homo sapiens [3]): 0.4
Compound: Cc1cn2cc(C[C@H](C)CN3C[C@@H]4CCCC[C@@H]4[C@H](C(=O)N4CCN(c5ccc(F)c(F)c5)CC4)C3)ccc2n1

- Kd [1]: 107 nM
- Kd [2]: 2340 nM
Compound: COC(=O)c1cc(CC(C)CN2C[C@H]3CCCC[C@H]3[C@@H](C(=O)N3CCN(c4ccc([N+](=O)[O-])cc4)CC3)C2)cc(C(=O)OC)c1 (mixture of isomers)

- Kd [1]: 14.1 nM
- Kd [2]: 2340 nM
Compound: CCOc1ccc(C[C@H](C)CN2C[C@@H]3CCCC[C@@H]3[C@H](C(=O)N3CCN(c4ccc(F)c(F)c4)CC3)C2)cn1

- Kd [1]: 1230 nM
- Kd [2]: 2450 nM
Compound: CC(Cc1ccc2c(c1)OCO2)CN1C[C@@H](C(=O)N2CCN(c3ccc([N+](=O)[O-])cc3)CC2)C[C@@H]2CCCC[C@@H]21 (mixture of isomers)

- Kd [1]: 1.35 nM
- Kd [2]: 398 nM
Compound: COC(=O)c1cc(CC(C)CN2C[C@@H]3CCCC[C@@H]3[C@H](C(=O)N3CCN(c4ccc([N+](=O)[O-])cc4)CC3)C2)cc(C(=O)OC)c1 (mixture of isomers)

- Kd [1]: 7.76 nM
- Kd [4]: 3550 nM
- Ratio (Homo sapiens [5]): > 150
- Kd [6]: 1170 nM
- Kd [7]: 1660 nM
- Kd [8]: 151 nM
- Kd [2]: 1550 nM
- Kd [9]: 1020 nM
- Ratio (Homo sapiens [10]): > 150
- Ratio (Homo sapiens [11]): 130
Compound: C[C@@H](Cc1ccc2nsnc2c1)CN1C[C@@H]2CCCC[C@@H]2[C@H](C(=O)N2CCN(c3ccc(F)c(F)c3)CC2)C1

- Kd [1]: 8.51 nM
- Kd [2]: 912 nM
Compound: C[C@@H](Cc1ccc2c(c1)OCO2)CN1C[C@@H]2CCCC[C@@H]2[C@H](C(=O)N2CCN(c3ccc(F)c(F)c3)CC2)C1

- Kd [1]: 11 nM
- Kd [2]: 1620 nM
Compound: C[C@@H](Cc1ccc2ocnc2c1)CN1C[C@@H]2CCCC[C@@H]2[C@H](C(=O)N2CCN(c3ccc(F)c(F)c3)CC2)C1

- Kd [1]: 20.9 nM
Compound: CC(Cc1ccc2c(c1)OCO2)CN1CC2CCCCC2C(C(=O)N2CCN(c3ccc(F)c(F)c3)CC2)C1 (centres undefined)

- Kd [1]: 28.8 nM
- Kd [2]: 1910 nM
Compound: CCNc1ccc(C[C@H](C)CN2C[C@@H]3CCCC[C@@H]3[C@H](C(=O)N3CCN(c4ccc(F)c(F)c4)CC3)C2)cn1

- Kd [1]: 2.24 nM
- Kd [2]: 437 nM
Compound: COC(=O)c1cc(C[C@@H](C)CN2C[C@@H]3CCCC[C@@H]3[C@H](C(=O)N3CCN(c4ccc([N+](=O)[O-])cc4)CC3)C2)cc(C(=O)OC)c1

- pKb [12]: 5.1
- Kd [1]: 3630 nM
- Kd [4]: 38000 nM
- Kd [6]: 813 nM
- Kd [7]: 91200 nM
- Kd [8]: 20900 nM
- Kd [2]: 724 nM
- Kd [9]: 6170 nM
Compound: COc1ccc(C[C@@H](C)CN2C[C@H]3CCCC[C@H]3[C@@H](C(=O)N3CCN(c4ccc(F)c(F)c4)CC3)C2)cn1

- Kd [1]: 11 nM
- Kd [2]: 912 nM
- Ratio (Homo sapiens [3]): 100
Compound: CC(Cc1ccc2c(c1)OCO2)CN1C[C@H]2CCCC[C@H]2[C@@H](C(=O)N2CCN(c3ccc([N+](=O)[O-])cc3)CC2)C1 (mixture of isomers)

- Ratio (Homo sapiens [3]): 620
Compound: Cc1nc2ccc(C[C@H](C)CN3C[C@@H]4CCCC[C@@H]4[C@H](C(=O)N4CCN(c5ccc(F)c(F)c5)CC4)C3)cn2n1

- Kd [1]: 2400 nM
Compound: CC(Cc1ccc2c(c1)OCO2)CN1CC2CCCCC2C(C(=O)N2CCN(c3cccc(=O)n3C)CC2)C1 (centres undefined)

- Kd [1]: 10.7 nM
- Kd [2]: 2630 nM
Compound: C[C@@H](Cc1ccc2nccnc2c1)CN1C[C@@H]2CCCC[C@@H]2[C@H](C(=O)N2CCN(c3ccc(F)c(F)c3)CC2)C1
